In ChEMBL document CHEMBL1140249, “Inhibitors of the inducible microsomal prostaglandin E2 synthase (mPGES-1) derived from MK-886” (Bioorg Med Chem Lett, 2005):

Assays:
Prostaglandin E synthase = Prostaglandin E synthase (Homo sapiens, UniProt O14684); assay: Inhibitory concentration against human prostaglandin E2 synthase (mPGES-1)
Method in brief: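 Microsomes from CHO cells expressing recombinant human mPGES-1, 5–10 lg protein/mL, preincubated with inhibitor 15 min. Reaction started with 1 µM PGH₂ and run 0.5 min, then stopped with 0.1 N HCl plus stannous chloride. PGE₂ measured by EIA. IC₅₀ from eight-point titrations.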

Thromboxane-A synthase = target: T1, Thromboxane-A synthase (Homo sapiens, UniProt P24557); assay: In vitro inhibition against human Thromboxane synthase
T1 sequence (P24557 whole entry): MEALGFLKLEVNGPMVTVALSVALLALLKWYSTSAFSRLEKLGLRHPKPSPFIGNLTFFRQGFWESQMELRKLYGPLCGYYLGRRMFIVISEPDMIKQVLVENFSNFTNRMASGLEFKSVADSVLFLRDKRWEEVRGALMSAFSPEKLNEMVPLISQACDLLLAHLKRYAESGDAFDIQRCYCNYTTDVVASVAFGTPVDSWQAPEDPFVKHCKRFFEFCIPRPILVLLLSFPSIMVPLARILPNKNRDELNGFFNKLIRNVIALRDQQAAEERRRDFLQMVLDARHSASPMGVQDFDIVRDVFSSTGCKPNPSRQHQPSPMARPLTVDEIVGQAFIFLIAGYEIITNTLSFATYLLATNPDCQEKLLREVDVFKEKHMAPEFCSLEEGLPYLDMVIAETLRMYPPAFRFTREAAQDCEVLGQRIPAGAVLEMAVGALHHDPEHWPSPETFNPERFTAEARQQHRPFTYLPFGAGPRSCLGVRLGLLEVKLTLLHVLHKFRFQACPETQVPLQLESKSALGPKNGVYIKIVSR

[1] = target: T2, Arachidonate 5-lipoxygenase-activating protein (Homo sapiens, UniProt P20292); assay: In vitro binding affinity against FLAP (5-Lipoxygenase activation protein)
T2 sequence (P20292 whole entry): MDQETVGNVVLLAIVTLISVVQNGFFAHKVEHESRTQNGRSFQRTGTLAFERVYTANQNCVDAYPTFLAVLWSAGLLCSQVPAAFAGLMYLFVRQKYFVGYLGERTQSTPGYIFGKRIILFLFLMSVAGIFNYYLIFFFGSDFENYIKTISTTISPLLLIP

Chain of Prostaglandin E synthase (O14684 whole entry, looked up): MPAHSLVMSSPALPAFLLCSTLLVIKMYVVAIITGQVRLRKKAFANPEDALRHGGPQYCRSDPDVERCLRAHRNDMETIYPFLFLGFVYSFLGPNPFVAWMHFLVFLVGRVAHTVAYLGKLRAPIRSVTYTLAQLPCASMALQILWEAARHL

Row | IC50 (Prostaglandin E synthase) [nM] | IC50 (Thromboxane-A synthase) [nM] | IC50 [1] [nM] | SMILES
1 | 6400 | – | – | CC(C)c1ccc2c(c1)c(-c1ccccc1)c(CC(C)(C)C(=O)O)n2Cc1ccc(Cl)cc1
2 | 12 | – | – | Cc1c(CC(C)(C)C(=O)O)n(Cc2ccc(Cl)cc2)c2ccc(-c3ccc(-c4cccnc4)c(F)c3)cc12
3 | 8 | – | – | Cc1c(CC(C)(C)C(=O)O)n(Cc2ccc(Cl)cc2)c2ccc(-c3ccc(-c4ccccc4F)c(F)c3)cc12
4 | > 10000 | – | – | CC(C)c1ccc2c(c1)c(SC(C)(C)C)c(CC(C)(C)C(=O)ON)n2Cc1ccc(Cl)cc1
5 | 650 | – | – | CC(C)c1ccc2c(c1)c(Oc1ccccc1)c(CC(C)(C)C(=O)O)n2Cc1ccc(Cl)cc1
6 | 3200 | – | – | Cc1c(CC(C)(C)C(=O)O)n(Cc2ccc(Cl)cc2)c2ccccc12
7 | 32 | – | – | Cc1c(CC(C)(C)C(=O)O)n(Cc2ccc(Cl)cc2)c2ccc(-c3ccc(-c4cnccn4)c(F)c3)cc12
8 | 600 | – | – | Cc1c(CC(C)(C)C(=O)O)n(Cc2ccc(Cl)cc2)c2ccc(-c3ccccc3)cc12
9 | 4300 | – | – | Cc1c(CC(C)(C)C(=O)O)n(Cc2ccc(Cl)cc2)c2c(C(C)C)cccc12
10 | 22 | – | – | Cc1c(CC(C)(C)C(=O)O)n(Cc2ccc(Cl)cc2)c2ccc(-c3ccc(-c4ccccc4)c(Cl)c3)cc12
11 | 2600 | – | – | Cc1c(CC(C)(C)C(=O)O)n(Cc2ccc(Cl)cc2)c2ccc(F)cc12
12 | > 10000 | – | – | CC(C)c1ccc2c(c1)c(SC(C)(C)C)c(CC(C)(C)C(=O)O)n2C
13 | 330 | – | – | Cc1c(CC(C)(C)C(=O)O)n(Cc2ccc(Cl)cc2)c2ccc(C(C)(C)C)cc12
14 | – | 950 | > 1000 | Cc1ccccc1-c1ccc(-c2ccc3c(c2)c(C)c(CC(C)(C)C(=O)O)n3Cc2ccc(Cl)cc2)cc1F
15 | 6 | – | – | CC(=O)c1ccccc1-c1ccc(-c2ccc3c(c2)c(C)c(CC(C)(C)C(=O)O)n3Cc2ccc(Cl)cc2)cc1F
16 | > 10000 | – | – | CC(C)c1ccc2[nH]c(CC(C)(C)C(=O)O)c(SC(C)(C)C)c2c1
17 | – | 1400 | > 1000 | Cc1c(CC(C)(C)C(=O)O)n(Cc2ccc(Cl)cc2)c2ccc(-c3ccc(-c4ccccc4)c(F)c3)cc12
18 | 33 | – | – | Cc1cccc(-c2ccc(-c3ccc4c(c3)c(C)c(CC(C)(C)C(=O)O)n4Cc3ccc(Cl)cc3)cc2F)c1
19 | 31 | – | – | Cc1ccc(-c2ccc(-c3ccc4c(c3)c(C)c(CC(C)(C)C(=O)O)n4Cc3ccc(Cl)cc3)cc2F)cc1
20 | 7200 | – | – | COC(=O)C(C)(C)Cc1c(SC(C)(C)C)c2cc(C(C)C)ccc2n1Cc1ccc(Cl)cc1
21 | 290 | – | – | CC(C)c1ccc2c(c1)c(Cc1ccc(C(C)(C)C)cc1)c(CC(C)(C)C(=O)O)n2Cc1ccc(Cl)cc1
22 | 1100 | – | – | Cc1c(CC(C)(C)C(=O)O)n(Cc2ccc(Cl)cc2)c2ccc(C(C)C)cc12
23 | 5 | – | – | COc1ccccc1-c1ccc(-c2ccc3c(c2)c(C)c(CC(C)(C)C(=O)O)n3Cc2ccc(Cl)cc2)cc1F
24 | 160 | – | – | Cc1c(CC(C)(C)C(=O)O)n(Cc2ccc(Cl)cc2)c2ccc(-c3cccc(-c4ccccc4)c3)cc12

Row | SMILES | IC50 (Prostaglandin E synthase) [nM] | IC50 (Thromboxane-A synthase) [nM] | IC50 [1] [nM]
25 | CC(C)c1ccc2c(c1)c(C(=O)CSC(C)(C)C)c(CC(C)(C)C(=O)O)n2Cc1ccc(Cl)cc1 | 260 | – | –
26 | CC(C)c1ccc2c(c1)c(C(=O)CC(C)(C)C)c(CC(C)(C)C(=O)O)n2Cc1ccc(Cl)cc1 | 250 | – | –
